Data taken from the RNAGym collection of RNA variant scans (doi:10.1126/science.aae0568).
Variants at the floor of the assay were thinned out.

B1: tRNA (parent)
chain: GUUCCGUUGGCGUAAUGGUAACGCGUCUCCCUCCUAAGGAGAAGACUGCGGGUUCGAGUCCCGUACGGAACG

Variants of: B1
Assay: yeast fitness relative to wild type (ratio to wild type); higher = fitter; tRNA-Arg(CCU), competitive growth, 37 C, YPD
Procedure, shortened: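 Variants of the tRNA-Arg(CCU) gene were chemically synthesised with a 3% per-site mutation rate across 69 sites and placed at the native genomic locus in Saccharomyces cerevisiae. Six parallel replicates of the pooled strains were competed in YPD at 37°C for 24 hours, and gene amplicons from the start and end populations were read by 100-nucleotide paired-end sequencing. Darwinian fitness relative to wild type was derived from changes in genotype frequencies. Genotypes required ≥ 100 starting reads, and estimates < 0.5 were set to 0.5.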

GUUCCGUUGGCGUAAUGGUAACGCGUCUCCCUCUUAACGAGAAGACUGCGGGUCCGAGUCCCGUACGGAACG [C34U G38C U54C] and GAUCCCUUGGCGUAAUGGUAACGCGUCUCCCUCCUAAGGAGAAGACUGCGGGUUCGAGUCCCGUACGCAACG [U2A G6C G68C] cannot be ordered by yeast fitness: at most 0.5 for the first, at most 0.5 for the second.

Compared with GUUACGUUGGCGUAAUGGUAACGGGUCUCUCUCCUAAGGAGAAGGCUGCGGGUUCGAGUCCCGUACGGAACG [C4A C24G C30U A45G], GUUACAUUGGCGUAAUGGUAACGCGUCUCCCUCCUAAGGAGAAGACUGCAGGUUCGAGUCCCGUACGGAACG [C4A G6A G50A] is lower in yeast fitness: 0.523 for the first, at most 0.5 for the second.

Compared with GGUCCGUUCGCAUAAUGGUAACGCGUCUCCCCCCUAAGGAGCAGAAUGCGGGUUCGAGUCCCGUUCGGAACG [U2G G9C G12A U32C A42C C46A A65U], GUUCCGUUGGCGUAAUGGUAGCGCGUCUCCGUCCUAAGGAGAAGACUGCGGGUUCGAGUCCCGUCCGGAACG [A21G C31G A65C] is higher in yeast fitness: at most 0.5 for the first, 0.674 for the second.

First: GUACCGUUGCCGUAAUGGUAACGCGUCUCCCUCCUAAGGAGAAGACUGCGGGUUCGGGUCCCGUAUGGAACG [U3A G10C A57G C66U]
Second: GUUCCGUUGGCGUAAUGGUAACGCGUCUCCCUCCUAAGGAGAAGAUUCCGGGUUCGAGUCCUGUACGGAACG [C46U G48C C62U]
The yeast fitness of the first is lower: at most 0.5 for the first, 1.03 for the second.

Compared with GUUCCGUUGGCGUAAUGGUAACGCGUCUCCCUCCUUAGGAGAAGACUCCGGGUUCGAGUCCCGUACGGAACG [A36U G48C], GUUCCGUUGGCGUAAUGGUGACGCGUCUCCAUCGUAAGGAGAAGUCUGCGGGUUCGAGUCCCGUACGGAACG [A20G C31A C34G A45U] is lower in yeast fitness: 0.648 for the first, at most 0.5 for the second.

Going from GUUCCGUUGGCGUAGUGGUAACGCGGCUCUCUCCUAAGGAGAAGACUGCGUAUUCGAGUCCCGUACGGAACG [A15G U26G C30U G51U G52A] to GUUCCGUUGGCGUAAUGGUAACGUGUCUCCCUGCUAAGGAGAAGACUGCGGGUUCGAGCCCCGAACGGAACG [C24U C33G U59C U64A], the yeast fitness rises from at most 0.5 to 0.686.

GUUCCGUUGGCGUAAUGGUAACGCGUUUCCCUCCUAAGGAGAAGACAGCGGGUUCGAGUCCCGUACGCAACG [C27U U47A G68C] and GUUCCGUGGGCGUAAUGGUAACGCGUCUCCCUCCUAAGGAAAAGACUGCGGGUUCGAGUGCCGUACGGAACG [U8G G41A C60G] cannot be ordered by yeast fitness: at most 0.5 for the first, at most 0.5 for the second.

Going from GUUGCGUCGGCGUAAUGGUAACGCGUCUCCCUCCUAAGGAGAAGACUCCGGGUUCGAGUCCCGUACGGAACG [C4G U8C G48C] to GUCCCGUUGGCGUAAUGGGAACGCGUGUCCCUCAUAAGGAGUAGACUGCGGGUUCGAGUCCCGUACGGAACG [U3C U19G C27G C34A A42U], the yeast fitness falls from 0.568 to at most 0.5.

Compared with GUUACGUUGGCGUAAUGGUAACGCGACUCCCUCCUAAGGAGAAGACUGCGGGUUCGAGUCCCGUACGGAACG [C4A U26A], GUUCCGUUGGCGUAAUGGUAACGGGUCUCCCUCCUAAGGAGAAAAUUGCGGGCUCGAGUCCCGUACGGAACG [C24G G44A C46U U53C] is lower in yeast fitness: 0.683 for the first, at most 0.5 for the second.

Compared with GUUCCGUUGGCGUAAUGGUAACGCGUCUCCCUUAUAAGGAGAAGACUGCAGGUUCGAGUCCUGUACGGACCG [C33U C34A G50A C62U A70C], GUUCCGUUGGCGUAAUGGUAACGCCUCUCCCUCCUAAGGCGAAGACUGCGGGUUCGAGUCCAGUACGGAACG [G25C A40C C62A] is higher in yeast fitness: at most 0.5 for the first, 0.675 for the second.

Compared with GUUCCGUUGACGUAAAGGUAACACGUCUCGCUCCUAAGGAGAAGACUGCGCGUUCGAGUCCCGUACGGAACG [G10A U16A G23A C30G G51C], GUUCUGUUGGCGUAAUGGUAUCGCGUCUCGCUCCUAAGGAGAAGACUGCGGAUUCGAGUCCCGUACGGAUCG [C5U A21U C30G G52A A70U] is higher in yeast fitness: at most 0.5 for the first, 0.534 for the second.

GUUCCGUUGGCGUAAUGGUAUCGCGUCUCCCUUCUAAAGAGAAGUCUGCGGGUUCGAGUCCUGUACGGAACG [A21U C33U G38A A45U C62U] and GUUCCGUUGGCGUAAUGGUCACGCGUCUCCCUUCUAGGGAGAAGACUGGGGGUUCGGGUCCCGUACGGAACG [A20C C33U A37G C49G A57G] cannot be ordered by yeast fitness: at most 0.5 for the first, at most 0.5 for the second.

Compared with GUUCCCUUGGCGUACUGGUACCGCGUCUCCCUCUUAUGGAGAAGACUGCGGGUUCGAGUCCCGUACGGAACG [G6C A15C A21C C34U A37U], GUUCCGUUGGCGUAAUGGUAACGCGUCUCCCUCGUAAGGAGAAGACUGCAGGUUCGAGUCCCGUACGGAACG [C34G G50A] is higher in yeast fitness: 0.502 for the first, 0.644 for the second.

Compared with GUUCCGUUGGCGUAAUGGUAACGCGUCUCCCUCCUAAGGAGAAGGCUGCGGGUUUGAGUCCCGUACAGGACG [A45G C55U G67A A69G], GUUCCGUUGGCGUAACGGUAACGCGUCUCCCUCCUAAGGAGAAGACUGCGGGUUCGAGUCCCGUACGGUACG [U16C A69U] is higher in yeast fitness: at most 0.5 for the first, 0.998 for the second.

First: GUUCCCUUGGCGUAAUGGUAACGCGUCUCCCUCCUUAGGAGAAGACUGCGGGUUCGAGUCCCGUUCGGAACG [G6C A36U A65U]
Second: GUUCCGUUGGCAUAAUGGUAACGCAUCUCCCUCCUAAGGAGAAGACUGCGGGUUCGAGUCCCGUACGGACCG [G12A G25A A70C]
The yeast fitness of the first is lower: at most 0.5 for the first, 0.76 for the second.

First: GUUCCGUUGGCGUAAUGGUGACGCGUCUCCCUCCUAAGGAGAAGACUGCGGGUUCGGGUCCUGUACGGGACG [A20G A57G C62U A69G]
Second: GUUCCGUUGGCGUAAUGGUAACGGGUCUCCCUCGUAAGGAGAAGACUGCGGGUUCGAGUCCCGUACGGACCG [C24G C34G A70C]
The yeast fitness of the first is higher: 0.772 for the first, at most 0.5 for the second.

GGUCCGUUGGCGUAAUGGUAACGCGGCUCUCUCCUAAGGAGAAGACUGCGGGUUCGAGGCCCGGACGAAACG [U2G U26G C30U U59G U64G G68A] and GUUCCGUUGGUGUAAUGGUAAGGCGUUUCCGUCCUAAGGAGAAGACUGCGGGUUCGAGUCCCGUACGGAACG [C11U C22G C27U C31G] cannot be ordered by yeast fitness: at most 0.5 for the first, at most 0.5 for the second.

Going from GUUCUGUUGGCGUAAUGGUAACGCGUUUCCCUCUUAAGGAGAAAACUGCGGGUUCGAGUCCCGUACGGAACG [C5U C27U C34U G44A] to GUUCCGUUGGCGUAAUGGUAACGCGUGACGUUCCUAAGGAGAAGACUGCGGGUUCGAGUACCGUACGGACCG [C27G U28A C30G C31U C60A A70C], the yeast fitness falls from 0.547 to at most 0.5.

Compared with GUUUCGUUGGCGUAAUGGUAACGCGUCUCCCUCCUAUGGAGAAGACUGCGGGUUCGAGUCCCGUACGGAUCG [C4U A37U A70U], GUUCCGUUGGCGUAAAGGUAACGCGUCUCCAUCCUAAGGCGAAGACUGCGGGUUCGAGUCCCGUACGGAACG [U16A C31A A40C] is lower in yeast fitness: 0.676 for the first, at most 0.5 for the second.
